Measurements from ChEMBL document CHEMBL4014282 (Eur J Med Chem, 2017).
Converted amounts (≈) assume the structure as drawn.

Legend:
[1] = Intrinsic clearance in Sprague-Dawley rat liver microsomes assessed per mg protein at 3 uM preincubated for 45 mins followed by NADPH addition by LC-MS/MS method
[2] = Intrinsic clearance in CD1 mouse liver microsomes assessed per mg protein at 3 uM preincubated for 45 mins followed by NADPH addition by LC-MS/MS method
[3] = Stability in simulated gastric fluid at pH 1.2 assessed as compound remaining at 1 uM after 120 mins by LC-MS/MS method
Method in brief: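 Simulated gastric fluid (HCl, NaCl, pepsin; pH 1.2), compound at 1 μM with 2.5% final DMSO, 37 °C. Quenched at 0, 15, 30, 60 and 120 min with methanol containing internal standard. Parent quantified by LC-MS/MS peak-area ratio and expressed as percent remaining versus 0 min.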

[4] = Fraction unbound in mouse plasma at 5 uM by LC-MS/MS method; type: ADME, cell-free
Method in brief: (§1)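 Equilibrium dialysis across a semi-permeable membrane, buffer (pH 7.4) on one side and 100% species-specific plasma on the other. Test compound at 5 μM with 0.5% final DMSO, 37 °C. Both sides sampled at equilibrium and quantified by LC-MS/MS against matrix-matched standard curves. %fu from duplicate incubations, with a control compound in each run.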

[5] = Stability in rat plasma assessed as compound remaining at 1 uM after 120 mins by LC-MS/MS method; type: ADME, cell-free; details: read-out: Stability
Method in brief: (§2)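 Rat or mouse plasma, pH adjusted to 7.4 if needed, spiked with compound at 1 µM (2.5% final DMSO) at 37 °C. Stopped at 0, 15, 30, 60 and 120 min with methanol containing internal standard. Parent measured by LC-MS/MS peak-area ratio and expressed as percent remaining relative to 0 min.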

MDA-MB-231 = test: Antiproliferative activity against human MDA-MB-231 cells after 72 hrs by CellTiter-Glo luminescent assay; type: functional, cell-based; details: MDA-MB-231, 72 h
Method in brief: (§3)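 Cells seeded at 2 x 10⁴/well, rested 24 h, then exposed to increasing concentrations or DMSO vehicle for 72 h. MDA-MB-231 grown in RPMI 1640 with 10% FCS; U2OS grown in DMEM + GlutaMAX with 10% FCS; both at 37°C, 5% CO₂. Viable cells read by ATP luminescence, triplicate wells. IC₅₀ from fitted dose-response curves, mean ± SD of at least 3 independent experiments.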

[6] = Fraction unbound in rat plasma at 5 uM by LC-MS/MS method; type: ADME, cell-free
Method in brief: as §1

U2OS [7] = test: Antiproliferative activity against human U2OS cells after 72 hrs by CellTiter-Glo luminescent assay; type: functional, cell-based
Method in brief: as §3

[8] = Stability in mouse plasma assessed as compound remaining at 1 uM after 120 mins by LC-MS/MS method; type: ADME, cell-free; details: read-out: Stability
Method in brief: as §2

U2OS [9] = test: Cell cycle arrest in human U2OS cells assessed as accumulation at G2/M phase after 24 hrs by propidium iodide staining based flow cytometric method; type: functional
Method in brief: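 Exponentially growing U2OS cells treated 24 h with compound or DMSO vehicle. Cells collected, PBS-washed and fixed in ice-cold 70% methanol. About 1 million cells stained 30 min at 37 °C with propidium iodide (1%) plus RNase A (2.5%) in PBS, then analysed by flow cytometry. Phase percentages given as mean ± SD of two independent experiments.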

[10] = Stability of the compound in polysorbate80/poloxamer188 formulation using liquid sample at 1 mg/ml at 25 degC after 30 days by UV-HPLC method; type: physicochemical; details: 720 h
Method in brief: (§4)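 Intravenous-type dosage solution: API at 1 mg/mL in water for injection containing polysorbate 80 and poloxamer 188 (5 mg/mL each). API dissolved in the surfactants at 70–80 °C, hot water added slowly, then cooled to ambient. Stored at 5 or 25 °C; stability followed by HPLC over 30 days.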

[11] = Thermodynamic solubility of the compound in phosphate buffered saline at pH 7.4 at 1 mg sonicated for 10 mins measured after 12 hrs by HPLC method; type: physicochemical; details: read-out: Therm_solubility
Method in brief: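 Centrifuged until clear, and supernatant analysed by HPLC at 254 nm. Concentration derived from a linear (Y = aX) calibration of MeCN dilutions at 10–100 µg/mL. Measured at 22 °C.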

[12] = Stability of the compound in PEG400 using liquid sample at 5 mg/ml at 25 degC after 30 days by UV-HPLC method; type: physicochemical; details: 720 h
[13] = Stability of the compound in PEG8000 formulation using solid sample at 5 mg/ml at 25 degC after 33 days by UV-HPLC method; type: physicochemical; details: 792 h
Method in brief: (§5)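 Solid tablets cast from hot melt: API dissolved in melted PEG8000 at 90–100 °C with stirring, or first dissolved in PEG400 and then mixed into melted PEG8000, giving a formulation containing 10% PEG400. Stored at 5 or 25 °C, degradation assessed by HPLC over 30 days, with one reading at 33 days.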

[14] = Stability of the compound in PEG400 using liquid sample at 5 mg/ml at 5 degC after 30 days by UV-HPLC method; type: physicochemical; details: 720 h
[15] = Stability of the compound in PEG8000 formulation using solid sample at 5 mg/ml at 5 degC after 30 days by UV-HPLC method; type: physicochemical; details: 720 h
Method in brief: as §5

[16] = Stability of the compound in polysorbate80/poloxamer188 formulation using liquid sample at 1 mg/ml at 5 degC after 30 days by UV-HPLC method; type: physicochemical; details: 720 h
Method in brief: as §4

[17] = Aqueous solubility of the compound; type: physicochemical; details: buffer
[18] = Stability of the compound in PEG400 using liquid sample at 10 mg/ml at 25 degC after 30 days by UV-HPLC method; type: physicochemical; details: 720 h
Method in brief: (§6)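 API dissolved in PEG400 at 70–80 °C with vortexing to a clear solution at 10 mg/mL. Stored at 5 or 25 °C and checked for degradation by HPLC over 30 days.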

[19] = Stability of the compound in PEG8000/10% PEG400 formulation using solid sample at 5 mg/ml at 5 degC after 30 days by UV-HPLC method; type: physicochemical; details: 720 h
Method in brief: as §5

[20] = Stability of the compound in PEG8000/10% PEG400 formulation using solid sample assessed as compound degradation at 5 mg/ml at 25 degC after 33 days by UV-HPLC method; type: physicochemical; details: read-out: Drug degradation
Method in brief: as §5

[21] = Stability of the compound in PEG400 using liquid sample at 10 mg/ml at 5 degC after 30 days by UV-HPLC method; type: physicochemical; details: 720 h
Method in brief: as §6

Compound	CLH [1] [mL/min]	Stability [3] [%]	fraction unbound at 5 µM [4]	remaining at 2 h, 1 µM [5] [%]	IC50 (MDA-MB-231) [µM]	fraction unbound at 5 µM [6]	IC50 (U2OS [7]) [µM]	remaining at 2 h, 1 µM [8] [%]	other results
COc1cc(OC)c2c(c1Cl)O[C@]1(C2=O)C(OCc2ccc(F)cc2)=CC(=O)C[C@H]1C	30.7	–	–	–	–	–	–	–	CLH [2]: 17.4 mL/min
COc1cc(OC)c2c(c1Cl)O[C@]1(C2=O)C(OCc2ccc(C)cc2)=CC(=O)C[C@H]1C	60.2	68	0.018	89	1.7	0.018	1.3	102	–
COc1cc(OC)c2c(c1Cl)O[C@]1(C2=O)C(N(C)Cc2ccccc2)=CC(=O)C[C@H]1C	–	15	0.087	106	3.5	0.06	1.9	104	–
COC1=CC(=O)C[C@@H](C)[C@]12Oc1c(Cl)c(OC)cc(OC)c1C2=O [GRISEOFULVIN]	–	73	0.427	107	–	0.216	–	107	Activity (U2OS [9]): Dose-dependent effect
COc1cc(OC)c2c(c1Cl)O[C@]1(C2=O)C(OCc2ccccc2)=C/C(=N/O)C[C@H]1C	59.1	81	0.043	102	1.4	0.014	1.2	87	Stability [10]: Stable; solubility thermodynamic at 12 h [11]: 3 µg/mL (≈ 6.76 µM); Stability [12]: Stable; Stability [13]: Stable; Stability [14]: Stable; Stability [15]: Stable; Stability [16]: Stable
COc1cc(OC)c2c(c1Cl)O[C@]1(C2=O)C(NCc2ccc(F)cc2)=CC(=O)C[C@H]1C	–	54	0.132	92	5.2	0.094	2.6	108	–
COc1cc(OC)c2c(c1Cl)O[C@]1(C2=O)C(NCc2ccc(C)cc2)=CC(=O)C[C@H]1C	–	54	0.11	111	8.2	0.055	6.9	107	–
COc1cc(OC)c2c(c1Cl)O[C@]1(C2=O)C(O[C@H](C)c2ccccc2)=CC(=O)C[C@H]1C	–	–	–	–	17.1	–	13.7	–	solubility [17]: Insoluble
COc1cc(OC)c2c(c1Cl)O[C@]1(C2=O)C(NCc2ccccc2)=CC(=O)C[C@H]1C	28	52	0.141	116	3.2	0.111	2.1	117	Stability [10]: Unstable; solubility thermodynamic at 12 h [11]: 62 µg/mL (≈ 145 µM); Stability [12]: Stable; Activity (U2OS [9]): Dose-dependent effect; Stability [13]: Stable; Stability [14]: Stable; Stability [15]: Stable; Stability [16]: Stable
COc1cc(OC)c2c(c1Cl)O[C@]1(C2=O)C(O[C@@H](C)c2ccccc2)=CC(=O)C[C@H]1C	–	–	–	–	7.1	–	1.6	–	solubility [17]: Insoluble
COc1cc(OC)c2c(c1Cl)O[C@]1(C2=O)C(OCc2ccccc2)=CC(=O)C[C@H]1C	45	62	0.112	101	1.7	0.027	1.3	91	Stability [18]: Stable; Stability [19]: Stable; Stability [10]: Unstable; solubility thermodynamic at 12 h [11]: 0.3 µg/mL (≈ 0.7 µM); degraded at 792 h, 5 mg/ml [20]: 4%; Stability [21]: Stable
